MT stabilize HCS: microtubule stabilizers in HeLa cells, primary screen, imaging, high-content imaging. % tubulin-high responders, % at 10 µM. HeLa tubulin immunostaining HCS, 24 h; share of cells brighter than vehicle mean+2SD. 0.83% of 200,000 active. AID 2205, 2009;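 active = plate Z-score above 3 for both tubulin-high and condensed-nucleus cell shares, with cell loss under 80%, at 10 µM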;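 note: anti alpha tubulin signal scored within the nucleus-defined area of each cell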
APP transl inh: inhibitors of APP translation via 5'UTR reporter, primary screen, APP 5'UTR luciferase, SH-SY5Y cells. 0.82% of 190,000 active. inhibition, % at 2 µM. SH-SY5Y APP 5'UTR-luciferase reporter, luminescence;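 active = inhibition above a set limit, derived from the sample mean plus 3 SD, cut at about 45% in these data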
Ba/F3 V617F tox: reduced viability of JAK2V617F-dependent Ba/F3 cells, primary screen, JAK2V617F inhibitor project, cell-based, Ba/F3 EpoR-JAK2V617F, luminescence; ATP luminescence; inhibition, % at 5.6 µM; 1.1% of 220,000 active; AID 1446, 2008;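 active = inhibition above the campaign mean plus 3 SD over all tested compounds, cut at about 24% in these data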;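 note: cytokine-independent growth of Ba/F3 cells driven by EpoR plus mutant JAK2; 0% = DMSO-treated cells and 100% = JAK inhibitor I control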
IEC-6 cytotox: cytotoxicity in IEC-6 intestinal epithelial cells, primary screen, cytotoxicity control for KLF5 inhibitor project, cell-based, luminescence; IEC-6 cytotoxicity, luminescence viability; inhibition, % at 5 µM; 0.78% of 290,000 active; in the data active = inhibition above about 22%;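 note: 0% = plate median of test compound wells and 100% = cytotoxic reference compound wells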
BaF3 tox: parental Ba/F3 cell viability inhibition, counter-screen for JAK2V617F inhibitor project, murine pro-B, CellTiter-Glo luminescence | CellTiter-Glo ATP luminescence | inhibition, % at 5.6 µM | AID 1486, 2009 | 1.1% of 220,000 active;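 active = inhibition above a per-campaign cutoff, the mean inhibition of all tested compounds plus 3 SD, cut at about 27% in these data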;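 note: 0% = DMSO wells and 100% = JAK Inhibitor I control wells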
b-catenin transl: modulators of beta-catenin nuclear translocation, primary screen, imaging, HeLa cells, immunofluorescence, high-content. nuclear translocation activity, % at 5 µM. 0.3% of 190,000 active. AID 1665, 2009;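 active = nuclear translocation activity above 50% at 5 µM, with a well cell count of 50 or more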;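 note: per-cell ratio of nuclear to cytoplasmic median beta-catenin stain intensity; plate controls were DMSO negative control for no effect and GSK-3 inhibitor IX positive control for full effect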
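Technique: fluorescence imaging of beta-catenin antibody stain plus DAPI / Material: human HeLa cell line / Incubation: compound treatment 24 h, 37°C, 5% CO2 / Read-out basis: % activation of per-cell nuclear versus cytoplasmic median beta-catenin signal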
* hit, by the source's call. Shown are actives, neighbours in structure and some others; about 2.2% of the full set was active somewhere.

Clc1cccc(Cl)c1Cn1nnc(N2CCCC2)n1 was read as Ba/F3 V617F tox 34.4*, IEC-6 cytotox 0.0, BaF3 tox 60.6* and b-catenin transl 0.5.
COC(=O)C(Cc1ccccc1)NC(=O)CC(C)CC(=O)Nc1ccc(C)cc1 (centres undefined) was read as IEC-6 cytotox 2.4.
For CCCc1c(CC)c(=N)c2ccccc2n1C the results were MT stabilize HCS 1.6, APP transl inh -2.5, Ba/F3 V617F tox 70.8*, IEC-6 cytotox 6.0, BaF3 tox 65.0* and b-catenin transl -1.3.
`COCCNc1nc2c(c(=O)n(C)c(=O)n2C)n1Cc1cccc(C(F)(F)F)c1` gave MT stabilize HCS 2.6, APP transl inh -0.7, Ba/F3 V617F tox 59.1*, IEC-6 cytotox -5.6, BaF3 tox 59.7* and b-catenin transl -0.7.
Screening CC1CN(CCc2ccccc2)c2nc3c(c(=O)n(CC(N)=O)c(=O)n3C)n2C1 (centres undefined) returned IEC-6 cytotox -0.7.
`O=C(CSc1nc(O)cc(=O)n1-c1ccc(Cl)c(Cl)c1)Nc1ccc(Cl)cc1Cl` gave IEC-6 cytotox 4.2.
O=C(c1ccc(CN2CCc3ccccc3C2)cc1)N1CCN(c2ccccc2)CC1 was read as MT stabilize HCS 2.3, APP transl inh -10.4, Ba/F3 V617F tox -1.1, IEC-6 cytotox -7.5, BaF3 tox 3.4 and b-catenin transl -1.5.
For FC(F)Sc1ccc(-n2c(-c3ccc(Cl)cc3)c[n+]3c2CCC3)cc1 the results were MT stabilize HCS 1.1, APP transl inh 2.3, Ba/F3 V617F tox 23.9*, IEC-6 cytotox 1.0, BaF3 tox 44.3* and b-catenin transl 2.3.
Screening CN(C)S(=O)(=O)c1cccc(NC(=O)CSc2nc3c(cc2C#N)C(=O)CC(C)(C)C3)c1 returned MT stabilize HCS 24.0*, APP transl inh 19.8, Ba/F3 V617F tox 4.4, IEC-6 cytotox 10.0, BaF3 tox 4.4 and b-catenin transl 5.5.
Screening Cc1ccc(-c2nnc(SCC(C)C)n2C)cc1 returned MT stabilize HCS 3.1, APP transl inh -47.0, Ba/F3 V617F tox 30.2*, IEC-6 cytotox -0.3, BaF3 tox 32.6* and b-catenin transl 3.7.
Screening CC1=CC(C)(C)N(S(=O)(=O)c2ccc(F)cc2)c2ccc(C)cc21 returned MT stabilize HCS 23.8*, APP transl inh 10.4, Ba/F3 V617F tox -2.2, IEC-6 cytotox 7.0, BaF3 tox -0.2 and b-catenin transl 33.1.
`CCOc1c(C)cnc2c1c(=O)n(Cc1ccc(Cl)cc1)c(=O)n2C` gave IEC-6 cytotox 3.1.
For Cn1cnnc1Sc1nc([N+](=O)[O-])nn1C the results were MT stabilize HCS 3.0, APP transl inh -20.8, Ba/F3 V617F tox 2.6, IEC-6 cytotox -1.5, BaF3 tox 4.5 and b-catenin transl 0.8.
`N=c1c2c(ncn1Cc1ccco1)Oc1c(ccc3ccccc13)C2c1ccccc1` (centres undefined) gave MT stabilize HCS 12.0*, APP transl inh 17.4, Ba/F3 V617F tox -0.8, IEC-6 cytotox 1.0, BaF3 tox 6.1 and b-catenin transl 7.3.
For Cc1cccc(OCc2nnc(SCc3nc4ccccc4c(=O)[nH]3)o2)c1 the results were MT stabilize HCS 3.3, APP transl inh -13.6, Ba/F3 V617F tox 0.8, IEC-6 cytotox 4.3, BaF3 tox 3.2 and b-catenin transl 1.3.
COc1ccc(C(=O)Nc2ccc(Cl)c(S(=O)(=O)Nc3ccccc3OC)c2)cc1 was read as MT stabilize HCS 3.6, APP transl inh -11.7, Ba/F3 V617F tox -2.2, IEC-6 cytotox 1.7, BaF3 tox 4.4 and b-catenin transl 9.1.
For CCOc1ccc(NC(=O)c2ccc(N3CC4CC(C3)c3cccc(=O)n3C4)c(NC(=O)c3cccnc3)c2)cc1 (centres undefined) the results were IEC-6 cytotox -3.8.
For CCOC(=O)Cn1c2c(c(=N)c3c1CCC3)CCCC2 the results were MT stabilize HCS 3.3, APP transl inh 3.0, Ba/F3 V617F tox 0.7, IEC-6 cytotox -3.5, BaF3 tox 8.6 and b-catenin transl -3.5.
`O=C(Nc1nc2c(Cl)cccc2s1)c1ccc([N+](=O)[O-])o1` gave IEC-6 cytotox 6.1.
Screening Cc1cc(NC(=O)CCC(=O)N(Cc2cccs2)C(C)(C)C(=O)NC2CCCCC2)no1 returned IEC-6 cytotox -3.6.
Screening c1ccc(C2c3c(ccc4ccccc34)Oc3ncn4nc(-c5ccco5)nc4c32)cc1 (centres undefined) returned MT stabilize HCS 11.9*, APP transl inh -12.6, Ba/F3 V617F tox 1.1, IEC-6 cytotox 2.6, BaF3 tox 4.2 and b-catenin transl -0.9.
Screening O=C1N/C(=C/c2ccc(N3CCOCC3)o2)C(=O)N1c1ccccc1 returned MT stabilize HCS 2.1, APP transl inh 54.0*, Ba/F3 V617F tox 2.2, IEC-6 cytotox -6.3, BaF3 tox -1.0 and b-catenin transl -0.5.
COc1ccc(C2C3=C(CC(C)(C)CC3=O)Nc3cc4c(cc32)OCO4)cc1 (centres undefined) was read as MT stabilize HCS 2.1, APP transl inh -4.9, Ba/F3 V617F tox 1.0, IEC-6 cytotox -2.3, BaF3 tox 6.1 and b-catenin transl 1.5.
`CN=c1scc(-c2ccc(F)cc2)n1/N=C/c1ccc(O)c(O)c1` gave MT stabilize HCS 4.5, APP transl inh 37.4, Ba/F3 V617F tox 97.8*, IEC-6 cytotox 11.5 and BaF3 tox 36.1*.
`Cc1ccc2nsnc2c1NC(=O)c1ccc(-c2cc(Cl)ccc2Cl)o1` gave MT stabilize HCS 1.9, APP transl inh -12.0, Ba/F3 V617F tox -1.4, IEC-6 cytotox 4.6, BaF3 tox 0.9 and b-catenin transl 1.9.
For COc1cc2nc(=S)n3[nH]c(COc4ccccc4C)nc3c2cc1OC the results were MT stabilize HCS 4.4, APP transl inh -1.8, Ba/F3 V617F tox 1.4, IEC-6 cytotox -1.1, BaF3 tox 4.8 and b-catenin transl -2.5.
Screening O=[N+]([O-])c1cc(S(=O)(=O)C(F)(F)F)ccc1Sc1nc2ccccc2s1 returned MT stabilize HCS 1.6, APP transl inh 1.6, Ba/F3 V617F tox -3.1, IEC-6 cytotox -3.0, BaF3 tox 2.1 and b-catenin transl -0.9.
COc1ccc(OC)c(C(=O)c2oc3ccccc3c2NC(C)=O)c1 was read as MT stabilize HCS 17.2*, APP transl inh 8.1, Ba/F3 V617F tox 0.1, IEC-6 cytotox -2.6, BaF3 tox 6.7 and b-catenin transl -1.8.
For COc1ccc(CCNc2nc(-c3sc(C)nc3C)cs2)cc1OC the results were MT stabilize HCS 2.5, APP transl inh 55.2*, Ba/F3 V617F tox -0.6, IEC-6 cytotox 1.1 and BaF3 tox 3.6.
Cc1cc(C)n2cc(COc3ccc4ccccc4c3)nc2n1 was read as MT stabilize HCS 4.8, APP transl inh -146.1, Ba/F3 V617F tox -3.1, IEC-6 cytotox 6.9 and BaF3 tox 0.5.
`CCCSc1cc(NCCOC(=O)CCC)c([N+](=O)[O-])c2nonc12` gave MT stabilize HCS 3.2, APP transl inh 11.3, Ba/F3 V617F tox -2.6, IEC-6 cytotox -0.9, BaF3 tox 4.4 and b-catenin transl -0.6.
